Reference: paper PMC2193507 (The Journal of Experimental Medicine, 2001)

Assays:
[1] = Isoaspartyl content of peptides; type: physicochemical; conditions: tested at 250 pmol
In short: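 Isoaspartate quantified by radiolabelled methyl incorporation using protein isoaspartyl methyltransferase and S-adenosyl-L-[methyl-3H]methionine, following the ISOQUANT kit protocol. Each peptide preparation was tested at 250 pmol. The manufacturer's standard gave an estimated 1,754 cpm per pmol. Batches had been stored frozen or at 4°C.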

[2] = test system: type A T cells; experiment: Type A T cell hybridomas, recognition; type: cell-based; conditions: all type A T cells in Table 1
In short: (§1)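 IL-2 release assay: I-Ak-expressing M12.C3.F6 B lymphoma cells (5 × 104) were incubated with T cell hybridomas (5 × 104) and decreasing doses of antigen (native HEL or HEL 48–61 peptide) in MEM with 10% FCS for 18 h. Supernatants went to IL-2-dependent CTLL-2 cells cultured 40 h, with [3H]thymidine for the last 24 h.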

[3] = test system: type B T cells; experiment: Type B T cell hybridomas, recognition; type: cell-based; conditions: none of the type B triggered up to the value
In short: as §1

[4] = test system: T cell proliferation; conditions: in words; cited from earlier work
[5] = batch RD (7/00), tryptic peptide from HEL
[6] = batch Abbt (6/98), commercial source

Substance: 46–61: tryptic peptide from HEL
- percentage of isoaspartyl [1, 5]: 0.9%
- pmol of isoaspartyl [1, 5]: 2.1 pmol

Substance: 48–63: HEL peptide 48–63, batches 1387 and Abbt (commercial source) (DGSTDYGILQINSRWW; UniProt P00698 66-81, looked up, fragment)
- percentage of isoaspartyl ([1]; batch 1387 (8/99)): 0.1%
- pmol of isoaspartyl ([1]; batch 1387 (8/99)): 0.3 pmol
- percentage of isoaspartyl [1, 6]: 0 (0%)
- pmol of isoaspartyl [1, 6]: 0 (0%) pmol

Substance: HEL: HEL was purchased from Sigma-Aldrich
- HEL concentration triggering all type A T cells [2]: ~0.1 µM
- HEL concentration up to which none of the type B T cells were triggered [3]: > 10 µM

Substance: murine cytochrome c peptide, residues 90–104: murine cytochrome c peptide, residues 90–104 (ERADLIAYLKKATNE; UniProt P62897 91-105, looked up, fragment)
- T cell proliferation after immunization of mice [4]: did not trigger T cell proliferation
